Measurements: ChEMBL document CHEMBL1134321, “Structure-based generation of a new class of potent Cdk4 inhibitors: new de novo design strategy and library design” (J Med Chem, 2001)

assay: Inhibitory activity against CDK4 using recombinant human cyclin D2-CDK4 complex expressed in sf9 cells
Outline: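 Recombinant human cyclin D2–Cdk4, baculovirus-expressed in Sf9 cells and HPLC-purified; incubated with 50 µM ATP plus 0.5-1.5 µCi [33P]-ATP, 100 µM or 400 µM G1 peptide, in 20 mM Tris-HCl pH 7.4, 10 mM MgCl2, 4.5 mM 2-mercaptoethanol, 1 mM EGTA, 30 °C, 45 min.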

SMILES	IC50 [µM]
CN(C)c1cc(NC(=O)Nc2ccccc2)c2ccccc2n1	90
O=C(NCc1ccccc1)Nc1cccc2ccc(O)cc12	410
O=C(Nc1nccs1)Nc1cccc2ccc(O)cc12	23
O=C(Nc1ccccn1)NC1CCCCC1	> 100
O=C(Nc1cccc2ccc(O)cc12)NC1CCCC1	150
CC(C)NC(=O)Nc1cccc2ccc(O)cc12	220
O=C(Nc1ccccn1)Nc1cccc2c1C(=O)NC2=O	3.6
O=C(Nc1ccccn1)Nc1cccc2c1-c1ccccc1C2=O	0.1
O=C(Nc1ccccn1)Nc1cccc2ccc(O)cc12	7.6
O=C1NC(=O)C(=Cc2ccc3c(c2)OCO3)C(=O)N1	350
O=C(Cc1ccccc1)Nc1cccc2ccc(O)cc12	> 1000
O=C(Nc1ccccn1)Nc1cccc2c1[C@H]1CCCN1C2=O	0.042
O=C(Nc1ccncc1)Nc1cccc2ccc(O)cc12	110
Cc1[nH]c2ccccc2c1/C=C1/NC(=S)NC1=O	14
O=C(NCc1ccccc1)Nc1ccccn1	> 100
COc1nc(N)c(C#N)c(-c2ccc3c(c2)OCO3)c1C#N	36
Nc1nc(N)nc(C2=Cc3cc(Cl)ccc3OC2)n1	450

SMILES	IC50 [µM]
O=C(Nc1ccccn1)Nc1cccc2c1-c1cccn1C2=O	0.034
O=C(Nc1cc(-c2cccs2)ccn1)Nc1cccc2c1C1CCCN1C2=O (stereo not drawn)	0.011
O=C(Nc1ccccc1)Nc1ccccn1	100
O=C(Nc1ccccn1)Nc1cccc2ncccc12	2.4
CSc1ccc(NC(=O)Nc2cccc3c(O)cccc23)cc1	40
O=C(Nc1ccc2c[nH]nc2c1)Nc1ccccn1	0.67
O=C(Nc1ccccc1)Nc1cccc2ccc(O)cc12	120
O=C(Nc1cccnc1)Nc1cccc2ccc(O)cc12	340
O=C(Nc1ccccn1)Nc1cccc2c1[C@@H]1CCCN1C2=O	0.19
Cc1ccc(Cl)cc1NC(=O)Nc1cccc2ccc(O)cc12	44
C=C(O)c1ccc2n1C(=O)c1cccc(NC(=O)Nc3ccccn3)c1-2	0.017
CN(C)c1cc(NC(=O)Nc2cccc(Cl)c2)c2ccccc2n1	36
O=C(Nc1ccc2ncccc2c1)Nc1ccc2ncccc2c1	77
O=C1NC(=S)NC(=O)C1=Cc1c(O)ccc2ccccc12	100
Nc1nc(O)c2nc(CNc3ccc(C(=O)O)cc3)cnc2n1 [PTEROIC ACID]	16
Nc1nc(N)c2nc(-c3ccccc3)c(N)nc2n1 [TRIAMTERENE]	210
